This passage reports IC50 and Ki results from ChEMBL document CHEMBL1152176, “Pyrazoline-based mycobactin analogues as MAO-inhibitors” (Bioorg Med Chem Lett, 2008).

SMILES strings stand for the structures.

Broadly, the IC50 is the midpoint of a concentration-inhibition curve. A higher IC50 goes with lower potency. One may read the Ki as the equilibrium dissociation constant of an inhibitor or competing ligand from its target.

The target of assay [1] is T1, Amine oxidase [flavin-containing] A (Rattus norvegicus, UniProt P21396).
T1 sequence (P21396 whole entry): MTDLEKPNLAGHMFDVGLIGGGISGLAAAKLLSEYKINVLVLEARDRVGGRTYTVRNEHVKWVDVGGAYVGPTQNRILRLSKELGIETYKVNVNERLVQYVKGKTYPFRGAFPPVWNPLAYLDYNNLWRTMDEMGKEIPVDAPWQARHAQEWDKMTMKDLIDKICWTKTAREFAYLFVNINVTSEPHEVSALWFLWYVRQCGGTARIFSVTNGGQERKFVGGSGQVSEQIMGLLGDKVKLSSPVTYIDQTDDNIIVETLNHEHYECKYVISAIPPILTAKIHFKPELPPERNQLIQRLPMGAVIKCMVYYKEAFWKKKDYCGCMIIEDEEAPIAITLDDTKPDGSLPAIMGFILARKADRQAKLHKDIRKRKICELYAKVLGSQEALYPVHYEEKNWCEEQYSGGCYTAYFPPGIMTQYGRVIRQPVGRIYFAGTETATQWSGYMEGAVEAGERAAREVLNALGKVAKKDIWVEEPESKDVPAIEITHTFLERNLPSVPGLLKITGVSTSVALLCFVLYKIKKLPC
The assay is described as follows: Inhibition of MAOA in rat liver homogenates preincubated for 60 mins. It counts as tissue-based. The gist of the method:
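Rat liver MAO assayed by Holt's spectrophotometric method. The chromogenic mix was vanillinic acid, 4-aminoantipyrine and peroxidase type II in potassium phosphate pH 7.6, preincubated with p-tyramine. Inhibitors were preincubated with enzyme at 37 °C for 60 min. A498 was read at 37 °C for 60 min. IC50 came from residual activity versus [I]; mean of three independent experiments.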

Assay [2] can be described thus: Inhibition of rat liver monoamine oxidase by Lineweaver-Burke plot.
Assay [3] addresses T2, Amine oxidase [flavin-containing] B (Rattus norvegicus, UniProt P19643).
T2 sequence (P19643 whole entry): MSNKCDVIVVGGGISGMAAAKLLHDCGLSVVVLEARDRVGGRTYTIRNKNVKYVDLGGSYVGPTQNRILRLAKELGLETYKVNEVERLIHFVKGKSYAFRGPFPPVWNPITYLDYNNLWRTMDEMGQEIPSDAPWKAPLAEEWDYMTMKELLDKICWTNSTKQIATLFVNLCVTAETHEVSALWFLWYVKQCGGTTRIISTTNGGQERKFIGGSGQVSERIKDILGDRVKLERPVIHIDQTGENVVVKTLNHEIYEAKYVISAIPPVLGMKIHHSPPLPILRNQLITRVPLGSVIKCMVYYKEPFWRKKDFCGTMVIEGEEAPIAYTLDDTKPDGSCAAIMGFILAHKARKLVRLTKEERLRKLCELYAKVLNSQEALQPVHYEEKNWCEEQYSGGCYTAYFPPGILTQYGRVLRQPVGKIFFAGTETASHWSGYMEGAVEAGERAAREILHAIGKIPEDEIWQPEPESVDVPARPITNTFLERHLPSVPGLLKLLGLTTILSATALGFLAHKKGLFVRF
The assay is described as follows: Inhibition of MAOB in rat liver homogenates preincubated for 60 mins. Type of assay: tissue-based.

`Oc1ccccc1C1=NN(C(=S)Nc2ccccc2)C(c2ccccc2Cl)C1` (configuration not stated): the IC50 in assay [1] is 20 µM; in assay [3], 455 µM. Also, in assay [2], the inhibition constant Ki came to 18.6 µM.

As for `Oc1ccccc1C1CC(c2ccccc2)=NN1C(=S)Nc1ccccc1` (configuration not stated), the IC50 in assay [1] was determined as 451 µM; in assay [3], 35.5 µM. In addition, affinity in assay [2] was put at a Ki of 34.7 µM.

For the compound `Oc1ccccc1C1=NN(C(=S)Nc2ccccc2)C(c2ccccc2)C1` (configuration not stated), the half-maximal inhibitory concentration (IC50) stood at 49.2 µM in assay [1] and 439 µM in assay [3]. Also, the affinity in assay [2], expressed as Ki, was 40.2 µM.

In turn, `Oc1ccccc1C1=NN(C(=S)Nc2ccccc2)C(c2cccs2)C1` (configuration not stated) registered a 50% inhibitory concentration (IC50) in assay [1] of 5.56 µM.

Turning to `Oc1ccc(C2=NN(C(=S)Nc3ccccc3)C(c3ccc(O)cc3)C2)cc1` (configuration not stated), the IC50 in assay [1] was found to be 32.1 µM; in assay [3], 486 µM. Moreover, in assay [2], the Ki stood at 30.6 µM.

For the compound `COc1ccc(NC(=S)N2N=C(c3ccccc3O)CC2c2ccc(O)cc2)cc1` (configuration not stated), the IC50 in assay [1] was found to be 401 µM; in assay [3], 41.1 µM. In assay [2], this compound came in with an inhibitory constant (Ki) of 39.2 µM.

For the compound `Cc1ccc(NC(=S)N2N=C(c3ccccc3O)CC2c2ccc(O)cc2)cc1` (configuration not stated), the IC50 in assay [1] is 475 µM; in assay [3], 46.1 µM. Moreover, in assay [2], the Ki came out at 42.9 µM.

Consider `COc1ccc(NC(=S)N2N=C(c3ccccc3O)CC2c2ccc(O)c(OC)c2)cc1` (configuration not stated), for which the IC50 is 48.9 µM in assay [1] and 477 µM in assay [3]. This compound had a Ki in assay [2] of 60.5 µM.

On to `COc1cc(C2CC(c3ccccc3O)=NN2C(=S)Nc2ccccc2OC)ccc1O` (configuration not stated), for which the IC50 in assay [1] was determined as 170 µM; in assay [3], 201 µM.

As for `COc1ccccc1NC(=S)N1N=C(c2ccc(O)cc2O)CC1c1ccc(O)cc1` (configuration not stated), the half-inhibitory concentration (IC50) turned out to be 148 µM in assay [1] and 171 µM in assay [3].

`COc1cc(C2CC(c3ccccc3O)=NN2C(=S)Nc2ccc(C)cc2)ccc1O` (configuration not stated): the IC50 in assay [1] is 50.6 µM; in assay [3] it was 481 µM. Further, in assay [2], affinity was put at a Ki of 75.1 µM.

Turning to `COc1cc(C2CC(c3ccc(O)cc3O)=NN2C(=S)Nc2ccccc2OC)ccc1O` (configuration not stated), the concentration for half-maximal inhibition (IC50) in assay [1] worked out at 180 µM; in assay [3], 170 µM.

As for `COc1ccc(NC(=S)N2N=C(c3ccccc3O)CC2c2ccccc2O)cc1` (configuration not stated), the IC50 was 470 µM in assay [1] and 40.8 µM in assay [3]. The affinity in assay [2] corresponds to a Ki of 36.2 µM.

Take `COc1ccc(NC(=S)N2N=C(c3ccc(O)cc3O)CC2c2ccc(O)c(OC)c2)cc1` (configuration not stated): the IC50 in assay [1] was 53.4 µM; in assay [3] it was 475 µM. In addition, in assay [2], the Ki worked out at 71.1 µM.

Regarding `COc1ccc(NC(=S)N2N=C(c3ccc(O)cc3O)CC2c2ccc(O)cc2)cc1` (configuration not stated), the figures for the IC50 in assay [1] and in assay [3] were 69.6 µM and 456 µM, respectively. In assay [2], this compound gave a Ki of 85.5 µM.

As for `COc1ccccc1NC(=S)N1N=C(c2ccccc2O)CC1c1ccc(O)cc1` (configuration not stated), the values for the concentration for half-maximal inhibition (IC50) in assay [1] and in assay [3] were 151 µM and 144 µM, respectively.

For the compound `Cc1ccccc1NC(=S)N1N=C(c2ccccc2O)CC1c1ccc(O)cc1` (configuration not stated), the IC50 in assay [1] is 189 µM; in assay [3] it was 180 µM.

Turning to `Cc1ccccc1NC(=S)N1N=C(c2ccccc2O)CC1c1ccccc1O` (configuration not stated), the figures for the IC50 in assay [1] and in assay [3] were 170 µM and 180 µM, respectively.

`NC(=S)N1N=C(c2ccccc2O)CC1c1ccc(O)cc1` (configuration not stated): the IC50 in assay [1] was found to be 466 µM; in assay [3], 19.5 µM. The same compound returned an inhibition constant (Ki) in assay [2] of 15.2 µM.

Take `Oc1ccccc1C1=NN(C(=S)Nc2ccccc2)C(c2ccccc2O)C1` (configuration not stated): the IC50 is 58.1 µM in assay [1] and 420 µM in assay [3]. For the same compound, in assay [2], the affinity corresponds to a Ki of 48.5 µM.

For the compound `Oc1ccc(C2CC(c3ccccc3O)=NN2C(=S)Nc2ccccc2)cc1` (configuration not stated), the IC50 was 67.2 µM in assay [1] and 400 µM in assay [3]. This compound also yielded a Ki in assay [2] of 50.5 µM.

On to `COc1ccccc1C1CC(c2ccccc2O)=NN1C(=S)Nc1ccccc1` (configuration not stated), for which the concentration for half-maximal inhibition (IC50) in assay [1] stood at 74.2 µM; in assay [3], 419 µM. The compound further registered an inhibition constant Ki in assay [2] of 63.6 µM.

For `Oc1ccccc1C1=NN(C(=S)Nc2ccccc2)C(c2ccc(Cl)cc2)C1` (configuration not stated), the half-inhibitory concentration (IC50) in assay [1] is 23.2 µM; in assay [3], 400 µM. The same compound came in with an inhibition constant (Ki) in assay [2] of 20.1 µM.

Take `COc1ccccc1NC(=S)N1N=C(c2ccccc2O)CC1c1ccccc1O` (configuration not stated): the figures for the half-maximal inhibitory concentration (IC50) in assay [1] and in assay [3] were 144 µM and 171 µM, respectively.

For `Cc1ccc(NC(=S)N2N=C(c3ccccc3O)CC2c2ccccc2O)cc1` (configuration not stated), the half-inhibitory concentration (IC50) in assay [1] turned out to be 400 µM; in assay [3] it was 37.7 µM. The compound also displayed a Ki in assay [2] of 35 µM.

Turning to `COc1cc(C2CC(c3ccccc3O)=NN2C(=S)Nc2ccccc2)ccc1O` (configuration not stated), the IC50 in assay [1] came out at 40.1 µM; in assay [3], 451 µM. Besides, the Ki in assay [2] came to 62.7 µM.

For `COc1cc(C2CC(c3ccc(O)cc3O)=NN2C(=S)Nc2ccccc2)ccc1O` (configuration not stated), the concentration for half-maximal inhibition (IC50) stood at 65.6 µM in assay [1] and 490 µM in assay [3]. In assay [2], this compound had a Ki of 79.2 µM.

Take `Oc1ccc(C2CC(c3ccccc3)=NN2C(=S)Nc2ccccc2)cc1` (configuration not stated): the figures for the concentration for half-maximal inhibition (IC50) in assay [1] and in assay [3] were 476 µM and 48.6 µM, respectively. In addition, the Ki in assay [2] was 40.6 µM.

Regarding `Oc1ccc(C2CC(c3ccc(O)cc3O)=NN2C(=S)Nc2ccccc2)cc1` (configuration not stated), the IC50 is 58.6 µM in assay [1] and 470 µM in assay [3]. The Ki in assay [2] was 80 µM.

Regarding `COc1ccc(C2CC(c3ccccc3O)=NN2C(=S)Nc2ccccc2)cc1` (configuration not stated), the values for the IC50 in assay [1] and in assay [3] were 2.84 µM and 415 µM, respectively. Moreover, in assay [2], the Ki was 2.5 µM.

Turning to `Oc1ccccc1C1=NN(C(=S)Nc2ccccc2)C(c2ccco2)C1` (configuration not stated), the values for the IC50 in assay [1] and in assay [3] were 33.4 µM and 440 µM, respectively. In assay [2], this compound showed a Ki of 27.5 µM.

In the case of `COc1cc(C2CC(c3ccccc3O)=NN2C(=S)Nc2ccccc2C)ccc1O` (configuration not stated), the figures for the IC50 in assay [1] and in assay [3] were 201 µM and 198 µM, respectively.

`C#CCN(C)CCCOc1ccc(Cl)cc1Cl` [CLORGILINE] returned a Ki in assay [2] of 1.99 µM.

`O=C(NCCN1CCOCC1)c1ccc(Cl)cc1` [MOCLOBEMIDE] had an inhibitory constant (Ki) in assay [2] of 2.25 µM. Moreover, the IC50 in assay [3] stood at 480 µM.

`C#CCN(C)Cc1ccccc1` [PARGYLINE]: the inhibition constant (Ki) in assay [2] was 3.25 µM. Also, in assay [3], the 50% inhibitory concentration (IC50) was 3.85 µM.

On to `C#CCN(C)[C@H](C)Cc1ccccc1` [SELEGILINE], for which, in assay [2], the affinity corresponds to a Ki of 1.9 µM.
